UHRF1 binding – UHRF1 methyl-DNA binding inhibition; AID 687016; Q96T88; UHRF1 binding to methylated oligo, TR-FRET; 370,000 compounds, 0.75% hits; inhibition, % at 4.4 µM; in the data active = inhibition above about 21%;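 note: UHRF1 SRA domain binding a hemimethylated CpG hairpin DNA probe; 0% = median of test compound wells and 100% = reference inhibitor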
PRMT1 FP inh – inhibitors of human PRMT1. recombinant PRMT1, activity-based probe fluorescence polarization. inhibition, % at 2.79 µM. 370,000 compounds, 1.3% hits. AID 652257;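 active = inhibition above about 21% made by adding two undisclosed values, limit read from the data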
SIAE inh – inhibitors of human sialic acid acetylesterase SIAE; SIAE FP-Rh probe binding, fluorescence polarization; AID 1053197; 370,000 compounds, 0.69% hits; inhibition, % at 9.66 µM;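 active = inhibition above a cutoff: mean of compounds within the control limits plus 3 SD of those, cut at about 17% in these data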;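 note: 0% = plate median of compound wells and 100% = probe without SIAE protein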
MBD2 inh – inhibitors of human MBD2 binding to methylated oligonucleotide; Q9UBB5; TR-FRET; inhibition, % at 4.4 µM; 370,000 compounds, 0.31% hits; AID 686964; in the data active = inhibition above about 13%
TDP2 inh – TDP2 (human) inhibition, absorbance primary screen; 370,000 compounds, 0.34% hits; O95551; inhibition, % at 12.8 µM; recombinant TDP2, T5PNP hydrolysis, p-nitrophenol absorbance 415 nm; AID 720702;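 active = inhibition above the mean of all tested compounds plus 3 SD, set per campaign, cut at about 25% in these data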;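 note: 0% = DMSO with enzyme and 100% = buffer with substrate but no TDP2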
Target sequence (O95551 whole entry, looked up): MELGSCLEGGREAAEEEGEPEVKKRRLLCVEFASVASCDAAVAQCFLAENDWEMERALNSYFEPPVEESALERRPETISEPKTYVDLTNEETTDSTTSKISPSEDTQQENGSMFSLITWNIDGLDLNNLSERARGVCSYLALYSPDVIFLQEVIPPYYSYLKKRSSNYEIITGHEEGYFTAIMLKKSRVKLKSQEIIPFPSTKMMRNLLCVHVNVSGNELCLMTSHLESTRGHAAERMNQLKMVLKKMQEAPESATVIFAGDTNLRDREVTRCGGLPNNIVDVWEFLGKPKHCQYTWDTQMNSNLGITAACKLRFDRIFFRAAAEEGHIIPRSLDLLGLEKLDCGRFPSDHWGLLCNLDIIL
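System: recombinant human TDP2 / Amount: 120 nM TDP2 per well / Also added: 5 mM T5PNP chromogenic substrate / Doses: 12.8 µM single point, 1% DMSO / Incubation: 2 h at 37 °C / Detection: p-Nitrophenol epi absorbance / Evaluation: % inhibition relative to enzyme-containing and enzyme-free wells / Repeats: singlicate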
LEDGF integ inh – blocks HIV-1 LEDGF/p75-dependent DNA integration | AID 743269 | TR-FRET IN-LEDGF/p75 DNA integration, Eu/Cy5 | 370,000 compounds, 0.64% hits | inhibition, % at 3.7 µM;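 active = inhibition above the screen-wide mean plus 3 SD, cut at about 13% in these data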;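 note: signal is the Cy5 over europium emission ratio at 671 and 618 nm; 0% = plate median of compound wells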
IN multimer up – HIV-1 integrase multimerization activation, counter-screen. shares compounds with LEDGF integ inh. TR-FRET HIV-1 integrase multimerization, biochemical. activation, % at 7.7 µM. 2,000 compounds, 17% hits. AID 1053131; in the data active = activation above about 8.9%
TR-FRET interf – TR-FRET optical interference, LEDGF/p75 integration counter-screen. 2,000 tested, under 10 active. shares compounds with LEDGF integ inh. TR-FRET optical interference counterscreen, HIV-1 IN multimerization. inhibition, % at 7.7 µM;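 active = inhibition above the mean over all tested compounds plus 3 SD, which no compound reached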;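 note: 0% = integrase with antibodies and DMSO and 100% = antibodies without integrase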
IN-LEDGF confirm – LEDGF/p75-dependent HIV-1 integration inhibition, confirmation. shares compounds with LEDGF integ inh. TR-FRET LEDGF/p75-dependent HIV-1 integration, biochemical. inhibition, % at 3.7 µM. 2,000 compounds, 36% hits. AID 1053136; in the data active = inhibition above about 14%
* = called active by the depositor; x = not tested or not shown. The list is not random: actives were taken first. Their share in the collection is about 3.3%.

SMILES	UHRF1 binding	PRMT1 FP inh	SIAE inh	MBD2 inh	TDP2 inh	LEDGF integ inh	IN multimer up	TR-FRET interf	IN-LEDGF confirm
CS(=O)(=O)N1CCN(c2ccc(NC(=O)CSc3ccc(Cl)cc3)cc2)CC1	-1	0	-4	-5	3	63*	-2	8	-1
COc1cc(/C=C(\C#N)c2nc3ccccc3[nH]2)cc(OC)c1O	-10	-8	-28	-3	0	16*	8	-38	2
CCCCN(C(=O)CCC(=O)OCC(=O)NCc1ccccc1)c1c(N)n(CCC)c(=O)[nH]c1=O	0	-1	-2	1	-1	1	x	x	x
COCCn1nnnc1C(c1ccccc1OC)N1CCc2ccccc2C1 (stereo not drawn)	-1	-4	2	-3	7	33*	1	-6	-4
COc1ccc(CCNC(=O)c2cc(Cl)nc3ccccc23)cc1	0	4	1	-2	-13	15*	1	-3	-8
Cc1ccc(N2C(=O)[C@@H]3[C@H](C2=O)C2c4ccccc4C=CN2[C@@H]3C(=O)c2ccco2)cc1 (stereo partly drawn)	-9	10	-4	2	14	13*	1	-5	25*
O=[N+]([O-])c1ccc2c(c1)nc1n2CCN(c2ccccc2)C1	1	6	-4	2	-2	17*	0	-1	7
CC(=O)NNC(=O)c1sc(=S)n(C)c1C	3	2	-1	1	-10	22*	1	-5	1
CC1=C(C(=O)O)N2C(=O)C(NC(=O)c3ccn(C)n3)C2SC1 (stereo not drawn)	-3	6	-1	-5	14	0	x	x	x
O=C(NCc1ccco1)C1CCCN(S(=O)(=O)c2ccc([N+](=O)[O-])cc2)C1 (stereo not drawn)	3	-6	-6	2	-3	1	x	x	x
CCC(NC(=O)c1ccc2c(ccn2Cc2cccc(-c3ccccc3C(=O)O)c2)c1)c1ccccc1 (stereo not drawn)	4	12	-11	11	-9	-3	x	x	x
COCCNc1ncnc2c1ncn2[C@H]1CN(Cc2cccs2)C[C@@H](CO)O1	0	6	3	8	12	-3	x	x	x
Cc1ccc(CNC(=O)CCS(=O)(=O)c2cc3c(cc2Br)CCN3C(=O)C2CC2)o1	-1	1	-1	5	-5	1	x	x	x
CCCn1c(NC(=O)c2ccccc2)nc2ccccc21	-1	3	-1	2	-8	19*	-3	13	24*
Oc1ccc(-c2n[nH]c(=S)n2Cc2ccco2)cc1	1	5	2	4	1	1	x	x	x
CCn1c(Cc2cccs2)nnc1SCC(=O)Nc1ccc(OCc2ccccc2)cc1	2	1	1	-6	8	0	x	x	x
Cn1c(=O)c2c(nc(NN=C3CCCC3)n2C)n(C)c1=O	2	4	7	-1	6	19*	6	-33	10
C=CCn1c(SCC(=O)c2ccc(O)c(O)c2)nnc1-c1cccnc1	25*	11	8	6	-7	16*	45*	-161	60*
Cn1c(CNc2ccccc2F)nc2ccccc21	0	-3	2	1	3	2	x	x	x
C=CCN1C(C(=O)OC)CN(Cc2cn(Cc3ccc(C)cc3)nn2)CCS1(=O)=O (stereo not drawn)	16	2	4	8	-8	4	x	x	x
S=C(Nc1cccc(Cl)c1)OC1CCC12CCC(c1ccccc1)CC2 (stereo not drawn)	-1	-2	5	-2	5	5	x	x	x
CC1OC23CCCCC2C(C#N)(C(=N)O3)C1(C#N)C#N (stereo not drawn)	3	7	5	2	3	-2	x	x	x
O=C(N1CCOCC1)N1CC[C@H]2[C@H](CCCN2Cc2cc(F)cc(F)c2)C1	0	-6	-1	-3	-11	2	x	x	x
COc1cc(O)c(C(C)=O)c(CC(=O)O)c1	28*	4	11	10	-5	31*	33*	-118	59*
COC(=O)c1ccc(NC(=S)N2CCN(Cc3ccccc3Cl)CC2)cc1	1	5	0	0	-10	76*	0	-1	-10
SMILES	UHRF1 binding	PRMT1 FP inh	SIAE inh	MBD2 inh	TDP2 inh	LEDGF integ inh	IN multimer up	TR-FRET interf	IN-LEDGF confirm
Cc1cnc(C=NNC(N)=S)c2cccc(N)c12	11	9	10	-4	15	17*	20*	-99	61*
Cc1ccc(C(=O)CSc2nnc(-c3ccccn3)n2-c2ccccc2)cc1	0	5	-6	1	0	5	x	x	x
O=C1N2CCc3ccccc3C2CS(=O)(=O)N1Cc1ccc(F)cc1 (stereo not drawn)	-5	-5	0	-2	-2	2	x	x	x
O=C(CCCOc1ccc(Cl)cc1Cl)NCCCn1ccnc1	1	-1	-4	1	-3	27*	0	-1	2
Cc1ccc2c(c1)[C@H]1[C@H](CO2)[C@H](c2ccccc2)[C@]2(C)C(=O)N(Cc3ccc(Cl)cc3)CC(=O)N12	0	-3	-6	2	-12	-1	x	x	x
COc1cccc(NC(=O)C2CC(=O)N=C(N)S2)c1 (stereo not drawn)	-2	-1	2	-6	5	17*	0	-2	1
COc1ccc(NS(=O)(=O)c2cccc(C(=O)NCc3ccccn3)c2)cc1	-1	1	6	3	11	1	x	x	x
COc1cc(S(=O)(=O)N2CCN(C(=O)c3ccco3)CC2)c(OC)cc1C	3	1	0	0	-9	2	x	x	x
O=C(N[C@@H](Cc1cccnc1)C(=O)N1CCC[C@H]1C(=O)NCCc1ccccc1Cl)C1CCCC1	2	4	-6	1	2	-3	x	x	x
CCCCCCCn1c(NC(=O)CC)nc2ccccc21	-1	-1	9	-1	5	23*	0	-1	31*
COC(=O)CN1C(=O)[C@H]2[C@@H](/C=C/c3ccccc3)N3C(=O)CN(Cc4ccccc4)C(=O)[C@@]3(C)[C@H]2C1=O	-2	0	3	1	-6	81*	0	-2	-17
COc1cc(-c2ccc3c(=O)c4ccccc4sc3c2)cc(OC)c1OC	-3	1	-12	-4	3	16*	9.3*	-32	-8
CCc1ccc(OC(=O)/C=C/c2ccco2)cc1	13	5	7	-2	-2	15*	1	-7	2

From PubChem BioAssay
